Experimental data as given in ChEMBL document CHEMBL1649306, “Arylimidamide DB766, a potential chemotherapeutic candidate for Chagas' disease treatment” (Antimicrob Agents Chemother, 2010).
pIC50: −log10 of the molar value. Activity calls are given as the source filed them. The rule behind the calls is not given here.

How the values were obtained:
Mus musculus [1] = assay: Toxicity in […](H-2k) mouse assessed as effect on creatine kinase level at 100 mg/kg/day, po; assay type: organism-based; parameters: route oral; conditions: in vivo
Trypanosoma cruzi [2] = assay: Antitrypanosomal activity against Trypanosoma cruzi Y infected in Swiss-Webster mouse assessed as decrease in parasite-induced weight loss at 100 mg/kg/day, ip administered 5 days post-infection for 10 consecutive days measured on day 120; assay type: functional, organism-based
Summary of the method: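 Body weight of infected, treated mice followed from 0 to 120 dpi.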

Mus musculus [3] = assay: Cardiotoxicity in […] mouse assessed as effect on heart rate level at 100 mg/kg/day, po; assay type: toxicity, organism-based; parameters: route oral; conditions: in vivo
Summary of the method: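 Colombian strain, 5 × 10³ bloodstream forms i.p. into male C3H/He mice; 100 mg/kg/day given i.p. or by gavage (0.1 ml) daily for 10 doses from parasitemia onset. Mice sedated with diazepam (20 mg/kg i.p.), supine; eight-lead ECG from subcutaneous limb needle electrodes plus precordial lead II. Signal-averaged ECG; heart rate as beats per minute.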

Trypanosoma cruzi [4] = assay: Antitrypanosomal activity against Trypanosoma cruzi Y bloodstream forms infected in Swiss-Webster mouse assessed as decrease in parasite load at 100 mg/kg/day, po administered 5 days postinfection for 10 alternate days measured after 31 days; assay type: functional; parameters: scale not given: the % may be the effect or the level left
Summary of the method: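 Male Swiss mice infected with 10^4 Y strain bloodstream forms and treated every other day with 100 mg/kg/day, reference drug by gavage. Parasitemia measured by the Pizzi-Brener method.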

Mus musculus [5] = assay: Cytotoxicity against Swiss-Webster mouse assessed as effect on creatine kinase at 100 mg/kg/day measured after 14 days postinfection; assay type: organism-based; conditions: in vivo, 336 h
Mus musculus [6] = assay: Hepatotoxicity against Swiss-Webster mouse assessed as GPT at 100 mg/kg/day measured after 14 days postinfection; assay type: toxicity, organism-based; conditions: in vivo, 336 h
[7] = Toxicity in […](H-2k) mouse assessed as mortality at cumulative dose of 100 mg/kg, po measured after 48 hrs; assay type: organism-based; parameters: dose 100 mg/kg, route oral; conditions: in vivo, read-out: Activity
Trypanosoma cruzi [8] = assay: Antitrypanosomal activity against Trypanosoma cruzi Y epimastigotes after 24 hrs by light microscopy; assay type: functional, organism-based
Summary of the method: (§1)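 Epimastigotes from 5-day exponential cultures, 5 × 10^6 parasites/ml in LIT medium, incubated at 28°C up to 96 h with DB766 0 to 32 μM or Bz 0 to 250 μM. Counted daily in a Neubauer chamber. IC50 averaged from at least three determinations in duplicate.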

Trypanosoma cruzi [9] = assay: Antitrypanosomal activity against Trypanosoma cruzi 855 epimastigotes after 24 hrs by light microscopy; assay type: functional, organism-based; conditions: Trypanosoma cruzi, 855, 24 h; summary of the method: as §1
Trypanosoma cruzi [10] = assay: Antitrypanosomal activity against Trypanosoma cruzi 875 epimastigotes after 24 hrs by light microscopy; assay type: functional, organism-based; conditions: Trypanosoma cruzi, 875, 24 h; summary of the method: as §1
Trypanosoma cruzi [11] = assay: Antitrypanosomal activity against Trypanosoma cruzi 956 epimastigotes after 24 hrs by light microscopy; assay type: functional, organism-based; conditions: Trypanosoma cruzi, 956, 24 h; summary of the method: as §1
Trypanosoma cruzi [12] = assay: Antitrypanosomal activity against Trypanosoma cruzi 958 epimastigotes after 24 hrs by light microscopy; assay type: functional, organism-based; conditions: Trypanosoma cruzi, 958, 24 h; summary of the method: as §1
Trypanosoma cruzi [13] = assay: Antitrypanosomal activity against Trypanosoma cruzi 960 epimastigotes after 24 hrs by light microscopy; assay type: functional, organism-based; conditions: Trypanosoma cruzi, 960, 24 h; summary of the method: as §1
Trypanosoma cruzi [14] = assay: Antitrypanosomal activity against Trypanosoma cruzi MS1523 epimastigotes after 24 hrs by light microscopy; assay type: functional, organism-based; conditions: MS1523, 24 h; summary of the method: as §1
Trypanosoma cruzi [15] = assay: Antitrypanosomal activity against Trypanosoma cruzi RBVIII epimastigotes after 24 hrs by light microscopy; assay type: functional, organism-based; summary of the method: as §1
Mus musculus [16] = assay: Toxicity in […](H-2k) mouse assessed as mortality at cumulative dose of 200 mg/kg, ip measured after 48 hrs; assay type: organism-based; parameters: dose 200 mg/kg, route intraperitoneal; conditions: in vivo
Summary of the method: (§2)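 Uninfected 8–10-week-old female and male Swiss Webster and C3H/He (H-2k) mice injected i.p. on day 1 every 2 h with escalating doses: 5, 15, 30, 50 and 100 mg/kg (cumulative 20, 50, 100, 200 mg/kg). Toxic and subtoxic signs inspected on days 2–3 per OECD guidelines; tolerated dose set at 48 h.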

Mus musculus [17] = assay: Toxicity in female Swiss-Webster mouse assessed as mortality at cumulative dose of 200 mg/kg, ip measured after 48 hrs; assay type: organism-based; parameters: dose 200 mg/kg, route intraperitoneal; conditions: in vivo; summary of the method: as §2
Mus musculus [18] = assay: Toxicity in male Swiss-Webster mouse assessed as mortality at cumulative dose of 200 mg/kg, ip measured after 48 hrs; assay type: organism-based; parameters: dose 200 mg/kg, route intraperitoneal; conditions: in vivo; summary of the method: as §2
Mus musculus [19] = assay: Toxicity in male Swiss-Webster mouse assessed as weight loss at cumulative dose of 200 mg/kg, ip measured after 48 hrs; assay type: organism-based; parameters: dose 200 mg/kg, route intraperitoneal; conditions: in vivo
Summary of the method: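 Acute toxicity in 8–10-week-old Swiss Webster mice. i.p. injections every 2 h of 5, 15, 30, 50 and 100 mg/kg (cumulative 200 mg/kg) on day 1. Toxic and subtoxic signs inspected on days 2 and 3 per OECD guidelines; outcome read 48 h after injection.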

Trypanosoma cruzi [20] = assay: Antitrypanosomal activity against Trypanosoma cruzi Y bloodstream forms infected in Swiss-Webster mouse assessed as decrease in parasite load at 100 mg/kg/day, po administered 8 days postinfection measured on day 2; assay type: functional, organism-based
Summary of the method: (§3)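 Male Swiss mice infected i.p. with 10^4 Y strain bloodstream forms. Given 0.2 ml i.p. at 5 and 8 dpi, or daily for 10 days from 5 dpi; reference drug given by gavage. Parasitemia measured by the Pizzi-Brener method, cumulative mortality checked daily to 120 dpi, n ≥ 6 per group.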

Trypanosoma cruzi [21] = assay: Antitrypanosomal activity against Trypanosoma cruzi Y bloodstream forms infected in Swiss-Webster mouse assessed as survival of mouse at 100 mg/kg/day, ip administered 8 days postinfection measured on day 120; assay type: functional, organism-based; summary of the method: as §3
Trypanosoma cruzi [22] = assay: Antitrypanosomal activity against Trypanosoma cruzi Columbian bloodstream forms infected in C3H mouse assessed as decrease in parasite load at 100 mg/kg/day, ip administered 21 days postinfection measured on day 46; assay type: functional, organism-based
Summary of the method: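 C3H/He mice infected i.p. with 10^2 Colombian strain bloodstream forms. Treatment started at parasitemia onset (21 dpi) with daily doses for 10 treatments, 0.1 ml i.p. Parasitemia measured by the Pizzi-Brener method; n ≥ 6 parasitemic mice per group.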

Mus musculus [23] = assay: Hepatotoxicity in Swiss-Webster mouse assessed as effect on GPT level at 25 mg/kg/day, ip administered 21 days postinfection measured on day 120; assay type: toxicity, organism-based; parameters: route intraperitoneal; conditions: in vivo, 504 h
Mus musculus [24] = assay: Hepatotoxicity in Swiss-Webster mouse assessed as effect on GPT level at 50 mg/kg/day, ip administered 21 days postinfection measured on day 120; assay type: toxicity, organism-based; parameters: route intraperitoneal; conditions: in vivo, 504 h
Mus musculus [25] = assay: Hepatotoxicity in Swiss-Webster mouse assessed as increased GPT level at 100 mg/kg/day, ip administered 21 days postinfection measured on day 120; assay type: toxicity, organism-based; parameters: route intraperitoneal; conditions: in vivo, 504 h
Trypanosoma cruzi [26] = assay: Antitrypanosomal activity against Trypanosoma cruzi Columbian bloodstream forms infected in C3H mouse assessed as survival of mouse at 100 mg/kg/day, po administered 5 days postinfection for 10 consecutive days measured after 31 days; assay type: functional
Summary of the method: (§4)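 Male C3H/He (H-2k) mice infected i.p. with 5 × 10^3 Colombian-strain bloodstream trypomastigotes; only parasitemia-positive mice grouped (n ≥ 6). DB766 100 mg/kg/day given i.p. (0.1 ml) or by gavage (0.1 ml), daily for 10 treatments. Parasitemia by Pizzi-Brener method; mortality checked daily, expressed as cumulative percentage.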

Trypanosoma cruzi [27] = assay: Antitrypanosomal activity against Trypanosoma cruzi Columbian bloodstream forms infected in C3H mouse assessed as decrease in parasite load at 100 mg/kg/day, ip administered 5 days postinfection for 10 consecutive days measured after 31 days; assay type: functional; parameters: scale not given: the % may be the effect or the level left; conditions: route intraperitoneal
Summary of the method: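 C3H/He mice infected i.p. with 10^3 or 5 × 10^3 Colombian strain bloodstream forms. Treated daily for 10 days with 0.1 ml i.p. or by gavage, reference drug given by gavage. Parasitemia measured by the Pizzi-Brener method; n ≥ 6 parasitemic mice per group.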

Trypanosoma cruzi [28] = assay: Antitrypanosomal activity against Trypanosoma cruzi Columbian bloodstream forms infected in C3H mouse assessed as survival of mouse at 100 mg/kg/day, ip administered 5 days postinfection for 10 consecutive days measured after 31 days; assay type: functional; conditions: route intraperitoneal; summary of the method: as §4
Trypanosoma cruzi [29] = assay: Antitrypanosomal activity against bloodstream forms of Trypanosoma cruzi Y after 24 hrs by light microscopy in presence of 50% mouse blood; assay type: functional, organism-based
Summary of the method: (§5)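 Bloodstream trypomastigotes kept at 4°C for 24 h in freshly isolated 50% mouse blood with serial dilutions (up to 32 μM). Motile live parasites counted in a Neubauer chamber by light microscopy; IC50 calculated as concentration reducing parasite number by 50%.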

Trypanosoma cruzi [30] = assay: Antitrypanosomal activity against bloodstream forms of Trypanosoma cruzi YuYu after 24 hrs by light microscopy in presence of 50% mouse blood; assay type: functional, organism-based; summary of the method: as §5
Trypanosoma cruzi [31] = assay: Antitrypanosomal activity against bloodstream forms of Trypanosoma cruzi Columbian after 24 hrs by light microscopy in presence of 50% mouse blood; assay type: functional, organism-based; summary of the method: as §5
Trypanosoma cruzi [32] = assay: Antitrypanosomal activity against bloodstream forms of Trypanosoma cruzi CL after 24 hrs by light microscopy in presence of 50% mouse blood; assay type: functional, organism-based; summary of the method: as §5

## O=C(Cn1ccnc1[N+](=O)[O-])NCc1ccccc1 [BENZNIDAZOLE]
Mus musculus [1]
  Activity: 68%
Trypanosoma cruzi [2]
  Activity: Active
Mus musculus [3]
  Activity: Non-toxic
Trypanosoma cruzi [4]
  Activity: 79.4%
Mus musculus [5]
  Activity: Non-toxic
Mus musculus [6]
  Activity: Non-toxic
[7]
  mortality at 48 h: 100%
Trypanosoma cruzi [8]
  pIC50: 5.12
  IC90: 86.6 µM
Trypanosoma cruzi [9]
  pIC50: 4.90
  IC90: 226 µM
Trypanosoma cruzi [10]
  pIC50: 5.10
  IC90: 196 µM
Trypanosoma cruzi [11]
  pIC50: 5.40
  IC90: 20.4 µM
Trypanosoma cruzi [12]
  pIC50: 4.86
  IC90: 58.3 µM
Trypanosoma cruzi [13]
  pIC50: 5.19
  IC90: 38.2 µM
Trypanosoma cruzi [14]
  pIC50: 5.28
  IC90: 30.6 µM
Trypanosoma cruzi [15]
  pIC50: 5.30
  IC90: 35.7 µM
Mus musculus [16]
  Activity: Non-toxic
Mus musculus [17]
  Activity: Non-toxic
Mus musculus [18]
  Activity: Non-toxic
Mus musculus [19]
  Activity: 7%
Trypanosoma cruzi [20]
  Activity: inactive
Trypanosoma cruzi [21]
  Activity: inactive
Trypanosoma cruzi [22]
  Activity: inactive
Mus musculus [23]
  Activity: Non-toxic
Mus musculus [24]
  Activity: Non-toxic
Mus musculus [25]
  Activity: Toxic
Trypanosoma cruzi [26]
  Activity: 100%
Trypanosoma cruzi [27]
  Activity: 100%
Trypanosoma cruzi [28]
  Activity: 99%

## N=C(N)c1ccc(-c2ccc(-c3ccc(C(=N)N)cc3)o2)cc1 [FURAMIDINE]
Trypanosoma cruzi [29]
  pIC50: < 4.49
Trypanosoma cruzi [30]
  pIC50: < 4.49
Trypanosoma cruzi [31]
  pIC50: < 4.49
Trypanosoma cruzi [32]
  pIC50: < 4.49
